{"source": "paper PMC3026963", "about": "(The Biochemical journal, 2010)", "molecules": {"B1": {"name": "NBD1ΔF508: purified ΔF508 mutated recombinant murine NBD1 (nucleotide-binding domain 1 of CFTR; sequence 389–673) (protein)", "chain": "TTGIIMENVTAFWEEGFGELLEKVQQSNGDRKHSSDENNVSFSHLCLVGNPVLKNINLNIEKGEMLAITGSTGSGKTSLLMLILGELEASEGIIKHSGRVSFCSQFSWIMPGTIKENIIGVSYDEYRYKSVVKACQLQQDITKFAEQDNTVLGEGGVTLSGGQRARISLARAVYKDADLYLLDSPFGYLDVFTEEQVFESCVCKLMANKTRILVTSKMEHLRKADKILILHQGSSYFYGTFSELQSLRPDFSSKLMGYDTFDQFTEERRSSILTETLRRFSVDD"}}, "key": {"CK2α catalytic subunit": {"biological_target": "CK2α catalytic subunit (Homo sapiens, UniProt P68400)", "sequence (P68400 whole entry)": "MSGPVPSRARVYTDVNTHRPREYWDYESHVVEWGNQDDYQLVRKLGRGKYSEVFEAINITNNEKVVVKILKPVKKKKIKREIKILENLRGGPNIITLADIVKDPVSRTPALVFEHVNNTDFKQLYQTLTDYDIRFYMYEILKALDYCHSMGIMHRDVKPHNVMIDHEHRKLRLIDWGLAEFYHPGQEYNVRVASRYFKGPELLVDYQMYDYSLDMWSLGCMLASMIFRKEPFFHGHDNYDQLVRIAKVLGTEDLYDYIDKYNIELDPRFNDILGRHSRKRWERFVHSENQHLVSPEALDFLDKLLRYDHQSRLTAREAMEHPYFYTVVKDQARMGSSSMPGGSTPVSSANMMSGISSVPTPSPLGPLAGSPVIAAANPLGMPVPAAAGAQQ", "test": "In vitro phosphorylation assay of CK2α with peptide substrate RRRADDSDDDDD", "type": "biochemical", "summary_of_the_method": "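Activity is expressed as % of no-peptide control, as the mean of at least three independent experiments. Full-length murine NBD1ΔF508 (389–673) tests were run at 350 μM ATP.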"}, "CK2 holoenzyme": {"tested_on": "CK2 holoenzyme", "test": "CK2 holoenzyme activity towards protein and peptide substrates", "type": "biochemical, human", "details": "results not shown", "summary_of_the_method": "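Recombinant human CK2α and CK2β expressed in E. coli; holoenzyme formed by pre-incubating CK2α with 10-fold molar excess of CK2β. Radiolabel incorporation was measured; at least three independent experiments were averaged.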"}}}
{"molecule": "B1", "values": [{"measurement": "effect on inhibition of CK2α by the ΔF508 peptide", "setting": "CK2α catalytic subunit; 50 μM NBD1ΔF508, 350 μM ATP", "value": "abrogates the inhibitory efficacy of the ΔF508 peptide"}, {"measurement": "inhibition of CK2α by the full-length protein", "setting": "CK2α catalytic subunit; concentration raised up to 20 μM, results not shown", "value": "no significant inhibition"}, {"measurement": "effect on CK2 holoenzyme", "setting": "CK2 holoenzyme", "value": "no appreciable effect"}]}
